This passage reports ILS, LD50 and inhibition in vivo results from ChEMBL document CHEMBL3244424, “Potential anticancer agents. 17. Analogues of methotrexate with a tripeptide side chain” (J Med Chem, 1978).

The structures appear in SMILES notation.

The test system of data set [1] is L1210. Kind of data set: Antitumor activity against mouse L1210 cells allografted in BDF1 mouse assessed as increase in life span at 50 mg/kg administered 6 times starting 24 hrs post challenge relative to control. Type of data set: functional. The settings on record: L1210, 24 h. The method in brief:
(§1)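 L1210 leukemia cells, 10^6, inoculated ip; dosing started 24 h after inoculation, given daily as an aqueous solution at pH 8.0-8.4. Survival of treated versus control mice was read out as %ILS = (T/C − 1) × 100.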

Data set [2] is described as follows: Toxicity in Wistar rat administered as single dose. Type of data set: organism-based. The settings on record: in vivo.
Data set [3] deals with W256. The data set can be described thus: Antitumor activity against […] cells allografted in rat assessed as tumor growth inhibition at 60 mg/kg administered 14 times starting 7 days post challenge relative to control. The settings on record: W256, 7 days, read-out: TGI.
Data set [4] relates to L1210. The data set can be described thus: Antitumor activity against mouse L1210 cells allografted in BDF1 mouse assessed as increase in life span at 40 mg/kg administered 10 times starting 24 hrs post challenge relative to control. The settings on record: L1210, 24 h. Format: functional. In a few lines:
as §1

In data set [5] the test system is W256. Kind of data set: Antitumor activity against […] cells allografted in rat assessed as tumor growth inhibition at 18 mg/kg administered 13 times starting 7 days post challenge relative to control. The settings on record: W256, 7 days, read-out: TGI.
Data set [6] deals with L1210. Kind of data set: Antitumor activity against mouse L1210 cells allografted in BDF1 mouse assessed as increase in life span at 33 mg/kg administered 6 times starting 24 hrs post challenge relative to control. Type of data set: functional. The settings on record: L1210, 24 h. The method in brief:
as §1

The subject of data set [7] is W256. Kind of data set: Antitumor activity against […] cells allografted in rat assessed as tumor growth inhibition at 100 mg/kg administered 13 times starting 7 days post challenge relative to control. The settings on record: W256, 7 days, read-out: TGI.
The test system of data set [8] is L1210. Kind of data set: Antitumor activity against mouse L1210 cells allografted in BDF1 mouse assessed as increase in life span at 100 mg/kg administered 8 times starting 24 hrs post challenge relative to control. Format: functional. The settings on record: L1210, 24 h. In a few lines:
as §1

Data set [9] relates to L1210. Kind of data set: Antitumor activity against mouse L1210 cells allografted in BDF1 mouse assessed as increase in life span at 100 mg/kg administered 6 times starting 24 hrs post challenge relative to control. Type of data set: functional. The settings on record: L1210, 24 h. The method in brief:
as §1

The subject of data set [10] is L1210. The data set can be described thus: Antitumor activity against mouse L1210 cells allografted in BDF1 mouse assessed as increase in life span at 50 mg/kg administered 8 times starting 24 hrs post challenge relative to control. Format: functional. The settings on record: L1210, 24 h. The method in brief:
as §1

Data set [11] relates to L1210. Kind of data set: Antitumor activity against mouse L1210 cells allografted in BDF1 mouse assessed as increase in life span at 100 mg/kg administered 7 times starting 24 hrs post challenge relative to control. Type of data set: functional. The settings on record: L1210, 24 h. The method in brief: as §1

As usually defined, the ILS is how much longer treated animals lived than controls. What is called LD50 is the dose at which mortality reaches 50%. Read a low LD50 as greater toxicity. For the compound `CC(NC(=O)c1ccc(N(C)Cc2cnc3nc(N)nc(N)c3n2)cc1)C(=O)NC(CCC(=O)O)C(=O)O` (stereo not given), the ILS at 50 mg/kg in the data set on L1210 [1] is 19%. For the same compound, the median lethal dose (LD50) in [2] is 500 mg/kg.
As for `Nc1nc(N)c2nc(CNc3ccc(C(=O)NCC(=O)NC(CC(=O)O)C(=O)O)cc3)cnc2n1.O` (stereo not given), the inhibition in vivo at 60 mg/kg in the data set on W256 [3] was 55%. Besides, the ILS at 40 mg/kg with L1210 [4] was found to be 69%. In [2], the LD50 came to 200 mg/kg.
Regarding `Nc1nc(N)c2nc(CNc3ccc(C(=O)NCC(=O)NC(CCC(=O)O)C(=O)O)cc3)cnc2n1.O` (stereo not given), the inhibition in vivo at 18 mg/kg in the data set with W256 [5] turned out to be 30%. For the same compound, in the data set with L1210 [6], the ILS at 33 mg/kg came to 14%. The compound also had a 50% lethal dose (LD50) in data set [2] of 400 mg/kg.
In the case of `CN(Cc1cnc2nc(N)nc(N)c2n1)c1ccc(C(=O)NCC(=O)NC(CC(=O)O)C(=O)O)cc1.O` (stereo not given), the inhibition in vivo at 100 mg/kg in the data set with W256 [7] worked out at 41%. The compound also had an LD50 in [2] of 500 mg/kg. In addition, the increase in life span (ILS) at 100 mg/kg with L1210 [8] is 40%.
Compound `CN(Cc1cnc2nc(N)nc(N)c2n1)c1ccc(C(=O)NCC(=O)NC(CCC(=O)O)C(=O)O)cc1.O` (stereo not given) displayed an LD50 in [2] of 830 mg/kg. Also, the increase in life span (ILS) at 100 mg/kg in the data set with L1210 [8] is 0%.
`CN(CC(=O)NC(CCC(=O)O)C(=O)O)C(=O)c1ccc(N(C)Cc2cnc3nc(N)nc(N)c3n2)cc1.O` (stereo not given): the ILS at 100 mg/kg in the data set on L1210 [9] stood at 0%. In [2], this compound displayed a median lethal dose (LD50) of 1000 mg/kg.
In the case of `CC(C)C[C@H](NC(=O)c1ccc(N(C)Cc2cnc3nc(N)nc(N)c3n2)cc1)C(=O)NC(CCC(=O)O)C(=O)O` (stereo not given in full), the increase in life span (ILS) at 50 mg/kg in the data set with L1210 [10] was 0%. Further, in [2], the median lethal dose (LD50) was determined as 500 mg/kg.
Take `CN(Cc1cnc2nc(N)nc(N)c2n1)c1ccc(C(=O)N[C@@H](Cc2ccccc2)C(=O)NC(CC(=O)O)C(=O)O)cc1.O` (stereo not given in full): the increase in life span (ILS) at 100 mg/kg with L1210 [11] turned out to be 0%. Moreover, the LD50 in [2] stood at 1000 mg/kg.
For `CN(Cc1cnc2nc(N)nc(N)c2n1)c1ccc(C(=O)N[C@@H](Cc2ccccc2)C(=O)NC(CCC(=O)O)C(=O)O)cc1.O` (stereo not given in full), the 50% lethal dose (LD50) in data set [2] worked out at 500 mg/kg.
